Assay results reported in ChEMBL document CHEMBL1268815, “Modulating the development of E. coli biofilms with 2-aminoimidazoles” (Bioorg Med Chem Lett, 2010).

Assays:
[1] = system: Escherichia coli K-12; experiment: Effect on Escherichia coli K-12 ER2738 biofilm formation at 400 uM after 24 hrs by crystal violet reporter assay relative to control; format: functional; conditions: ER2738, 24 h
Method in brief: (§1)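 Initial single-concentration screen for effect on biofilm development. Bacteria were incubated statically with or without compound for 24 h. Medium and planktonic cells were removed and wells were water-washed. Attached biofilm was stained with crystal violet, washed, and the stain was solubilized in ethanol and read at A540. Results were expressed relative to untreated control as means of three experiments.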

[2] = system: Acinetobacter baumannii; experiment: Effect on Acinetobacter baumannii biofilm formation at 400 uM after 24 hrs by crystal violet reporter assay relative to control; format: functional; conditions: read-out: INH; method in brief: as §1
[3] = Toxicity in sheep RBC assessed as induction of hemolysis; format: cell-based, Ovis aries; conditions: erythrocyte
[4] = system: Escherichia coli K-12; experiment: Dispersion of preformed Escherichia coli K-12 ER2738 biofilm by crystal violet reporter assay relative to control
[5] = system: Escherichia coli K-12; experiment: Effect on Escherichia coli K-12 ER2738 biofilm formation by crystal violet reporter assay relative to control; format: functional, organism-based
Method in brief: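 E. coli biofilm development was measured under static conditions by crystal violet reporter assay. Cultures were grown with or without compound for 24 h, then planktonic cells and medium were removed and wells were water-washed. Biofilm was stained with crystal violet, and the retained dye was ethanol-solubilized and quantified at A540 against untreated control.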

SMILES | inhibition at 400 µM [1] | inhibition at 400 µM [2] | also measured
CCCCCCCCCCNC(=O)Cn1cc(CCCCCc2c[nH]c(N)n2)nn1 | 58.9% | – | –
Nc1nc(CCCc2cn(CC(=O)NCCc3ccccc3)nn2)c[nH]1 | -41.8% | 20.8% | –
COc1ccc(CNC(=O)Cn2cc(CCCc3c[nH]c(N)n3)nn2)cc1 | -19.9% | 17.5% | –
Nc1nc(CCCc2cn(CC(=O)NCCCc3ccccc3)nn2)c[nH]1 | -176% | 23.2% | –
Nc1nc(CCCCCc2cn(CC(=O)NCCc3ccccc3)nn2)c[nH]1 | -174% | – | –
COc1ccc(CCNC(=O)Cn2cc(CCCc3c[nH]c(N)n3)nn2)cc1.Cl | – | 8.5% | Activity [3]: > 800 µM
CCCCCCCCCCNC(=O)Cn1cc(CCCc2c[nH]c(N)n2)nn1.Cl | 90.8% | 28.3% | EC50 ([4]; Escherichia coli, ER2738, read-out: EC50): 120 µM; IC50 [5]: 36.9 µM; Activity [3]: 487 µM
Nc1nc(CCCc2cn(CC(=O)NC3CCCCC3)nn2)c[nH]1 | -169% | – | –
CCCCCCCCNC(=O)Cn1cc(CCCCCc2c[nH]c(N)n2)nn1.Cl | – | – | EC50 [4]: Not Active; IC50 [5]: 13 µM; Activity [3]: 675 µM
CCCCCCCCCCCCCCNC(=O)Cn1cc(CCCc2c[nH]c(N)n2)nn1 | 57.8% | 36.4% | –
Nc1nc(CCCc2cn(CC(=O)N3CCCC3)nn2)c[nH]1 | 2.6% | 6.2% | –
Nc1nc(CCCc2cn(CC(=O)Nc3ccccc3)nn2)c[nH]1 | -142% | 23% | –
Cl.Nc1nc(CCCc2cn(CC(=O)NCc3ccccc3)nn2)c[nH]1 | – | 19.5% | Activity [3]: > 800 µM
CC(C)(C)NC(=O)Cn1cc(CCCc2c[nH]c(N)n2)nn1 | 17.6% | 21.2% | –
CC(C)NC(=O)Cn1cc(CCCc2c[nH]c(N)n2)nn1 | -127% | 13.6% | –
CCCCCCNC(=O)Cn1cc(CCCc2c[nH]c(N)n2)nn1 | -30.3% | 31.4% | –
COc1ccc(NC(=O)Cn2cc(CCCc3c[nH]c(N)n3)nn2)cc1 | -169% | – | –
Nc1nc(CCCc2cn(CC(=O)N3CCOCC3)nn2)c[nH]1 | -183% | 30.3% | –
Nc1nc(CCCCCc2cn(CC(=O)Nc3ccccc3)nn2)c[nH]1 | -143% | – | –
Nc1nc(CCCc2cn(CC(=O)NC3CCCC3)nn2)c[nH]1 | -47.8% | 15.9% | –
